Measurements from the EternaBench riboswitch data.

Test system: MS2 coat protein
Assay: apparent Kd, MS2 coat protein; higher = weaker binding; RNA-MaP array; FMN 200 µM where present
Procedure, shortened: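 Apparent Kd: the median of filtered binding-curve fits from single clusters. Designs were transcribed on Illumina sequencing-chip clusters by stalled E. coli RNA polymerase and titrated with SNAP-549-labelled MS2 coat protein from 0.7 or 1.5 nM, doubling to 3 µM, in 100 mM Tris-HCl pH 7.5, 80 mM KCl, 4 mM MgCl2, BSA, DTT, yeast tRNA and Tween-20. Each series ran without and then with constant ligand, and green signal was normalised to red-channel RNA signal and control-cluster median Fmax.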

[1] = designed as: OFF switch for flavin mononucleotide, no ligand
[2] = ligand present: flavin mononucleotide, designed as: OFF switch for flavin mononucleotide
[3] = designed as: ON switch for flavin mononucleotide, no ligand
[4] = ligand present: flavin mononucleotide, designed as: ON switch for flavin mononucleotide

Sequence	apparent Kd [1]	apparent Kd [2]	apparent Kd [3]	apparent Kd [4]
AGUCGGAGCAGAGGAUAUACAUGAGGAUCACCCAUGUAAUAAAGUGAAGCCUGGAAGCAGGCAAUGUAGAAGGCUGCUCCGACA	11.1 nM	81.8 nM	–	–
AGUCGGAGCAGAGGAUAUAUACAUGAGGAUCACCCAUGUGAAUGAAUAAGCUGGAAACAGCAUGUAUAGAAGGCUGCUCCGACA	352 nM	603 nM	–	–
AGUCGGAGCAGAGGAUAUUACAUGAGGAUCACCCAUGUGGAAAAACCAAGCUGGAAACAGCAAUGUAAGAAGGCUGCUCCGACA	497 nM	879 nM	–	–
AGUGCCAUGUAGAAGGCAGAUCUGAUUCAGAUCUGAGGAUAUACAUGAGGAUCACCCAUGUAAAUGCACUGCACGAGAGUGCAA	12 nM	43.9 nM	–	–
AGUGCCAUGUAGAAGGGAGAUCUGAUUCAGAUCUCAGGAUAUACAUGAGGAUCACCCAUGUAAAUGCACUGCACGAGAGUGCAA	12.5 nM	30.9 nM	–	–
AGUGCGUAUGUGAGGAUAUGCUGGUCCUUGGAUCAGCAGAAGGCACAUGAGGAUCACCCAUGUGGUGUCGUACC	209 nM	36.4 nM	–	–
AGUGUCAUCCAGAAGGCCUCAUUACAUGAGGAUCACCCAUGUAAUCGUGGGAGGAUAUGGAUGAUACAGCUACGUUUCGUAGCA	–	–	7.42 nM	4.65 nM
AGUGUCAUCGAGAAGGCCUCAACAUGAGGAUCACCCAUGUUGCAAAAUGGGAGGAUAUCGCGAAAACAGCUACGUUUCGUAGCA	–	–	40.8 nM	8.79 nM
AGUGUCAUCGAGAAGGCCUCAACAUGAGGAUCACCCAUGUUGCAAAAUGGGAGGAUAUCGCGCGUUAAAAAACGUUUCGUAGCA	–	–	38.3 nM	17.5 nM
AGUGUCAUCGAGAAGGCCUCGACAUGAGGAUCACCCAUGUUGUAACAUGGGAGGAUAUCGAUGAUACAGCUACGUUUCGUAGCA	–	–	767 nM	394 nM
AGUGUCAUCGAGAAGGCCUUGACAUGAGGAUCACCCAUGUUAUAACAUGGGAGGAUAUCGAUGAUACAGCUACGUUUCGUAGCA	–	–	509 nM	46.7 nM
AGUGUCGGCACAGGAUAUGAGAUGCCGGCAGACAUGAGGAUCACCCAUGUAAGCGAACCAGGCAGUCAGAAGGGUGAUCGACAA	–	–	46.8 nM	24.4 nM
AGUGUGUGGCAGGAUAUGCGAUUUGUCGGUGAAGCAGAAGGGUCUACAUGAGGAUCACCCAUGUGUGCGGUUGA	141 nM	381 nM	–	–
AGUGUGUUAGGAUAUCGGAUAUGCUGGAGGAGGUGGAGUUACGAGAAGGAACAUGAGGAUCACCCAUGUAGGAC	25.8 nM	23.2 nM	–	–
AGUUAAUAUCGAGGAUAUAAGUCUAGGACAUGAGGAUCACCCAUGUAUGUCUUAGAAGGCGAUAUUAACAGCAUGUUACAUGCA	–	–	28.3 nM	6.89 nM
AGUUAAUAUCGAGGAUAUGUCUAAACACAUGAGGAUCACCCAUGUAUGUGUAUAGAAGGCGAUAUUAACAGCAUGUUACAUGCA	–	–	28.8 nM	8.58 nM
AGUUACAAACUCAACAUGAGGAUCACCCAUGUACUCUCUUGUAAGGAUAUACAUUCGUAUUGAAAGUAGAAGGUACUAAUUAUG	–	–	69.4 nM	69.8 nM
AGUUACAUGUAAGGAUAUACUAGCGAUAAGCUAGUAGAAGGUACUGUCUAUUGUAUCACUAUUAUACAUGAGGAUCACCCAUGU	–	–	7.56 nM	6.36 nM
AGUUAGAUAGCGAUAUGAUCGAGAGAUCAUGUCGCUAAAUUUAGAAGGACAUGAGGAUCACCCAUGUAGGAUAUGGGUAUAGAA	–	–	367 nM	128 nM
AGUUGGCGAGGAUAUACAUGAGGAUCACCCAUGUGAAAUAGAAUAGUGAGGAAGAAAAGUAGAAGGCGCUGACA	58.6 nM	323 nM	–	–
AGUUGUUCAGGAUAUGGUGUGUUAUACAUGAGGAUCACCCAUGUGGGUCCUGGUUUGGCCUCAGAAGGGAAUGUUA	476 nM	449 nM	–	–
AGUUUGUGAGGAUAUCCAAUAUAUGACAUGAGGAUCACCCAUGUUUCCACUCGUACCUCCGGAGAAGGCACUGCGU	30.7 nM	26.9 nM	–	–
AUAAAACAUGAGGAUCACCCAUGUCAACAAAGUCGAGGAUAUGGGCAAAUAAAAUAAGAACCAGAAGGCGAAUAAC	–	–	371 nM	34.7 nM
AUAAAACAUGAGGAUCACCCAUGUCAACAAAGUCGAGGAUAUGGGCAAAUAAAAUAAGAACCAGAAGGCGAAUUAU	–	–	210 nM	38.6 nM
AUAAAUCAUGUAGGAUAUGCGUGGCGAAGCUAUGCAGAAGGACAUGAGGAUCACCCAUGUCUUUCCGUCUGCGUAUAGACGGAA	30.5 nM	279 nM	–	–
AUAAGCUCGUCAGGAUAUGCGACACUGUGUCAGCAGUGUGGUAUGAUCACAUGAGGAUCACCCAUGUAGAAGGGACGAGCUUAU	6.34 nM	14.3 nM	–	–
AUAAGUGCAGGAUAUACGGGAAGCUAGCGAAAGCUAGCAAAACAUGAGGAUCACCCAUGUAGAAGGGCACAAUA	57.4 nM	121 nM	–	–

Sequence	apparent Kd [1]	apparent Kd [2]	apparent Kd [3]	apparent Kd [4]
AUAAUAAUAUAAGGAUAUACGUCACUGCGUCAGCAGUGUGGUAAGAUCACAUGAGGAUCACCCAUGUAGAAGGAUAAAUUAAAU	12.4 nM	9.22 nM	–	–
AUAAUCACAUGAGGAUCACCCAUGUACCGAGCUAAAGCUACAUAGGAUAUGACAAGUAUAGCUUGUCAGAAGGGUGAGUCUCGC	–	–	46.3 nM	67.1 nM
AUAAUGUGAGGAUAUCAGUCGACUAGCUGCGGCUAGUCGACUGAGAAGGCACAUGAGGAUCACCCAUGUAGAUC	978 nM	47.7 nM	–	–
AUACAUGAGGAUCACCCAUGUUACUGGGUCUUUUUAGAACGUAGAAGGAUGAUAUUAUAAAUAUCAUAGGAUAUACUAUAUUGU	52 nM	59.5 nM	–	–
AUACAUGAGGAUCACCCAUGUUACUGGGUCUUUUUAGAACGUAGAAGGAUGUUUUUAUACAUAACAUAGGAUAUACAAUAUUGU	51.8 nM	48.9 nM	–	–
AUACCACGAGGAUAUCGUCUAUAAUACAUGAGGAUCACCCAUGUUAUAUCUGUAAUGUUUCGAGAAGGCGUUUGUU	24.3 nM	17.1 nM	–	–
AUACUAAAUGAAGGAUAUCUAAGCAUAAACCUGAGAGAAGGUCAUUUUUACAUGAGGAUCACCCAUGUUGUGAUUAAUGGGUUA	71.8 nM	144 nM	–	–
AUACUAAAUGAAGGAUAUCUAAGCAUAAACCUGAGAGAAGGUCAUUUUUACAUGAGGAUCACCCAUGUUGUGGUUAAUGGGUUA	216 nM	317 nM	–	–
AUACUCAUGUAAGGAUAUGCAGCCGUUUCGGCUGCAGAAGGUACUAUAAUACAUGAGGAUCACCCAUGUCUCUCGCAUUGCGGG	–	–	400 nM	101 nM
AUAGGCCUAGGAUAUACAUGAGGAUCACCCAUGUUAAUACUUCAAUCAUGAUAAACGUGUAGAAGGAGGAAUAA	25.8 nM	26.1 nM	–	–
AUAGGUUAAGGAGGAUAUAGAGGGAGAAGUACACAUGAGGAUCACCCAUGUAUUUAAUUAGUUUACUAGAAGGCUUAUGAUUGU	–	–	46.6 nM	53.8 nM
AUAGUUUUCAUAGGAUAUUGAAUUAUAUUUAAUCAAGAAGGAUGAAUACAUGAGGAUCACCCAUGUUAACAUGGAUUAAGUAGU	20.9 nM	44.3 nM	–	–
AUAUACAUUCGAGGAUAUCGUUAAAAUGUUAUGCGAGAAGGCGAGUCAUGAUUUAUUAUUUAGGACAUGAGGAUCACCCAUGUA	–	–	40.2 nM	33.1 nM
AUAUACUUCCAGAAGGCACAUGAGGAUCACCCAUGUACGUCUGACAUCGUGUGAGGAUAUGGAGCACGAACGCUAAAGCGGGCA	7.92 nM	21.3 nM	–	–
AUAUAUAUAAAGAAGGUGCCAGCGAGAGCUGCACAUGAGGAUCACCCAUGUUGUCGGUGACGACGCAAGGAUAUUUAUAUAUAU	–	–	31.6 nM	7.28 nM
AUAUAUUAGUUAGGAUAUCUGUAAUUUAUUGAAACAUGAGGAUCACCCAUGUUCAUAAAUUUAUAGGAGAAGGGAUAGAUAUAU	–	–	5.17 nM	5.03 nM
AUAUCCGAAGCAGGAUAUCGACGAGGUGUCGAGAUAGAGCGUACUCACAUGAGGAUCACCCAUGUCGAGAAGGGCUAUAGGAUA	22.2 nM	83.4 nM	–	–
AUAUCUUAUGAGAAGGCGAUCAUGAAACAUGAUCGAGGAUAUCAUGUAAACAUGAGGAUCACCCAUGUAUGGGUAUUAUGGUAU	–	–	89.4 nM	57 nM
AUAUGAAAGAUAGGAUAUACUGAGGUUGAAUGGGUAGAAGGAUCGAUAGUGGAGAAGACAUGAGGAUCACCCAUGUUGUGGAUU	–	–	656 nM	237 nM
AUAUGAUAGAUAGGAUAUACAGUGGAUUUAUAAGUAGAAGGAUCAAGUGGGAAUUAUACAUGAGGAUCACCCAUGUUUUUGGAU	–	–	68.2 nM	45.8 nM
AUAUGAUAGAUAGGAUAUACUAUGGUUGAAGAAGUAGAAGGAUCAAUUGGGAAAUGUACAUGAGGAUCACCCAUGUUAUGGGUU	–	–	943 nM	493 nM
AUAUUAUAGAUCCAUUUAUUCAACAUGAGGAUCACCCAUGUGCAGGAUAUCGUGUGUUUUAUAAACGAGAAGGGCAAAUUCAUU	31.9 nM	96.7 nM	–	–
AUCAACUCGUCAGGAUAUACGUCACUGCGUCAGCAGUGUGGUAAGAUCACAUGAGGAUCACCCAUGUAGAAGGGACGAGCUGAU	12.5 nM	269 nM	–	–
AUCACGUAAGGAUAUUCCUACGCAGACAUGAGGAUCACCCAUGUGUUAGUGAAGAAUCGAGGAGAAGGUACAAUGG	29.5 nM	26.8 nM	–	–
AUCAGCUCGUCAGGAUAUACAUCACUGCUUCGGCAGUGUAUUAAGAUCACAUGAGGAUCACCCAUGUAGAAGGGACGAGCUGAU	31.7 nM	310 nM	–	–
AUCAGCUCGUCAGGAUAUACGUCACUGCGUCAGCAGUGUGGUAACAUCACAUGAGGAUCACCCAUGUAGAAGGGACGAGCUGAU	5.84 nM	11.3 nM	–	–
AUCAGCUCGUCAGGAUAUACGUCACUGCGUCAGCAGUGUGGUAAGAUCACAUGAGGAUCACCCAUGUAGAAGGCACGAGCUGAU	8.44 nM	9.04 nM	–	–
